This note sets out measurements from ChEMBL document CHEMBL1151787, “Salicylanilides: selective inhibitors of interleukin-12p40 production” (Bioorg Med Chem, 2008).

Active and inactive are the calls of the source. No cut-off for these calls is given here.

A short description of data set [1]: Inhibition of CD40L, IFN-gamma and IL18 mixture-induced IL6 production in mouse DC-B cells after 18 to 24 hrs by fluorescence immunoassay. It is filed as functional, cell-based. Summed up: (§1)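 DC-B cells grown in GM-CSF (20 ng/mL) medium and passaged every 48 h. Cells were mixed with compound in low-serum assay medium (0.4% DMSO) and stimulated with murine CD40L 2 ng/mL, IL-18 40 ng/mL and IFN-gamma 20 ng/mL (final). Incubation was 18–24 h at 37 °C, 5% CO2. Supernatant IL-12p40 or IL-6 was measured by europium sandwich immunoassay (biotinylated detection antibody, Eu-streptavidin, 615 nm). Ten concentrations were tested, in triplicate, and results were expressed as percent of control versus concentration.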

Data set [2] in a line: Cytotoxicity against CD40L, IFN-gamma and IL18 mixture-stimulated mouse DC-B cells at <100 nM after 18 hrs by CellTiter-Glo assay. It is filed as cell-based. The method, boiled down: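 Murine dendritic cell line DC-B treated with test compound, then stimulated as in the cytokine assay (mouse CD40L, IL-18, IFN-gamma) and incubated 18 h. CellTiter-Glo reagent added in volume equal to the culture. Plates shaken 2 min to lyse cells, then left 10 min without shaking. Luminescence read on a microplate reader.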

A short description of data set [3]: Inhibition of CD40L, IFN-gamma and IL18 mixture-induced IL12p40 production in mouse DC-B cells after 18 to 24 hrs by fluorescence immunoassay. It is filed as functional, cell-based. Summed up:
as §1

Another data set is filed under the species Mus musculus. The data set is described as follows: Inhibition of CD40L, IFN-gamma and IL18 mixture-induced IL12p40 production in mouse DC-B cells at 10 uM after 18 to 24 hrs by fluorescence immunoassay. It is filed as functional, cell-based.

Consider `O=C(Nc1cccc(Cl)c1)c1ccccc1O`, for which the values for the IC50 in data set [1] and in data set [3] were above 10 µM and 5.1 µM, respectively. Moreover, the Activity result in data set [2] is on record as “Non-toxic”.
Consider `CN(C(=O)c1ccccc1O)c1cc(Cl)cc(Cl)c1`, for which the IC50 in data set [1] and in data set [3] was above 10 µM in each case. For the same molecule, in data set [2], the Activity entry is on record as “Non-toxic”.
`O=C(Nc1cc(C(F)(F)F)ccc1Cl)c1ccccc1O`: the IC50 in data set [1] is 1.8 µM; in data set [3] it was 0.2 µM. Besides, in data set [2], the Activity entry is “Non-toxic”.
In the case of `Oc1ccc(Br)cc1CNc1cc(Cl)cc(Cl)c1`, the IC50 in data set [1] was 1.7 µM; in data set [3] it was 2.7 µM. For the same molecule, the Activity result in data set [2] is listed as “Non-toxic”.
With `O=C(Nc1cc(Cl)cc(Cl)c1)c1cc([N+](=O)[O-])ccc1O`, the values for the half-maximal inhibitory concentration (IC50) in data set [1] and in data set [3] were 0.17 µM and 0.41 µM, respectively. For the same molecule, in data set [2], the Activity result was “Non-toxic”.
As for `O=C(Nc1cc(Cl)cc(Cl)c1)c1ccc([N+](=O)[O-])cc1O`, the IC50 came to 0.25 µM in data set [1] and 0.32 µM in data set [3]. For the same molecule, in data set [2], the Activity result is on record as “Non-toxic”.
Taken in the same sequence, the figures for `O=C(Nc1cc(Cl)c(Cl)cc1Cl)c1ccccc1O` were above 10 µM, 0.045 µM and “Non-toxic”.
Take `O=C(Nc1cc(Cl)cc(Cl)c1)c1ccccc1OCc1ccccc1`: the IC50 in data set [1] and in data set [3] was above 10 µM throughout. In the data set listed under Mus musculus, the outcome was inactive. The Activity result in data set [2] is on record as “Non-toxic”.
With `Cc1cc(C)cc(NC(=O)c2ccccc2O)c1`, the IC50 in data set [1] and in data set [3] was above 10 µM in each case. The Activity result in data set [2] was “Non-toxic”.
With `O=C(Nc1cc(Cl)cc(Cl)c1)c1ccccc1O`, the figures for the concentration for half-maximal inhibition (IC50) in data set [1] and in data set [3] were above 10 µM and 0.013 µM, respectively. Further, the Activity result in data set [2] is reported as “Non-toxic”.
As for `O=C1c2cccc(O)c2C(=O)N1c1cc(Cl)cc(Cl)c1`, the IC50 in data set [1] and in data set [3] was above 10 µM throughout. In addition, in data set [2], the Activity result is “Non-toxic”.
`O=C(Nc1ccccn1)c1ccccc1O`: the half-maximal inhibitory concentration (IC50) in data set [1] and in data set [3] was above 10 µM in each case. For the same molecule, in data set [2], the Activity entry was “Non-toxic”.
`O=C(O)CN(C(=O)c1ccccc1O)c1cc(Cl)cc(Cl)c1`: the IC50 in data set [1] and in data set [3] was above 10 µM each time. Moreover, the Activity entry in data set [2] was “Non-toxic”.
As for `O=C(Nc1cc(C(F)(F)F)cc(C(F)(F)F)c1)c1ccccc1O`, the IC50 in data set [1] is 0.74 µM; in data set [3], 0.12 µM. Moreover, the Activity entry in data set [2] was “Non-toxic”.
For `O=C(Nc1ccc(O)cc1)c1ccccc1O` [OSALMID], the IC50 in data set [1] and in data set [3] was above 10 µM throughout. Further, in data set [2], the Activity result is recorded as “Non-toxic”.
`O=C(Nc1cc(Cl)cc(Cl)c1)c1ccccc1NS(=O)(=O)c1ccc(Cl)c([N+](=O)[O-])c1`: the results for the IC50 in data set [1] and in data set [3] were 0.22 µM and 0.24 µM, respectively. For the same molecule, the Activity result in data set [2] is recorded as “Non-toxic”.
`O=C(Nc1cc(Cl)cc(Cl)c1)c1cc(Br)ccc1O`: the half-maximal inhibitory concentration (IC50) in data set [1] amounted to 0.3 µM; in data set [3], 0.013 µM. Moreover, in data set [2], the Activity result is “Non-toxic”.
For `O=c1oc2cc(Cl)ccc2c(=O)n1-c1cc(C(F)(F)F)cc(C(F)(F)F)c1`, the values for the IC50 in data set [1] and in data set [3] were 0.35 µM and 0.28 µM, respectively. Also, the Activity result in data set [2] was “Non-toxic”.
Turning to `O=C(Nc1cc(Cl)c(Cl)cc1Cl)c1cc(Br)ccc1O`, the IC50 in data set [1] is 0.64 µM; in data set [3], 0.074 µM. In data set [2], the Activity result is recorded as “Non-toxic”.
Take `O=C(Nc1ccc(Cl)c(Cl)c1)c1cc(Cl)ccc1O`: the IC50 in data set [1] and in data set [3] was 0.13 µM in each case. For the same molecule, the Activity entry in data set [2] is listed as “Non-toxic”.

As a reminder, the IC50 is the concentration that inhibits the measured activity by half.
